1 compound from ChEMBL document CHEMBL4152184, “NB 06: From a simple lysosomotropic aSMase inhibitor to tools for elucidating the role of lysosomes in signaling apoptosis and LPS-induced inflammation” (Eur J Med Chem, 2018) can be followed below.

Test [1] deals with T1, Acid ceramidase (Homo sapiens) (UniProt Q13510).
T1 sequence (whole entry): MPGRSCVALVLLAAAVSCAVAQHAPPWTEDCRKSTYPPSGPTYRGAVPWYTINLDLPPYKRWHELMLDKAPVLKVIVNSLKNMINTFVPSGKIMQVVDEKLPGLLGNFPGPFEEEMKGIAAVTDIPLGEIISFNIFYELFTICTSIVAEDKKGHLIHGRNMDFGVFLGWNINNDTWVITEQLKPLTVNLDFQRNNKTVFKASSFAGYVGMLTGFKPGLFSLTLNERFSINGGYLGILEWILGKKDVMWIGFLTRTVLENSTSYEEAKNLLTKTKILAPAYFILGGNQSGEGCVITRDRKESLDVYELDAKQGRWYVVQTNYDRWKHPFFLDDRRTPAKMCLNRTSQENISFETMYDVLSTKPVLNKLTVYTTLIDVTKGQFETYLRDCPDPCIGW
Kind of test: Inhibition of exogenous C6-ceramid-stimulated acid ceramidase in human PBMC assessed as ratio of C24:1-ceramide/lipid phosphate level at 10 uM preincubated for 30 mins followed by C6-ceramid stimulation measured after 4 hrs by HPLC method (reference value: 2.65). The format is cell-based. The gist of the method: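 Human macrophages from primary culture were preincubated 30 min with 10 µM compound. They were then stimulated 4 h with mmLDL (54 µg/mL), TNFalpha (3 ng/mL) or exogenous C6-ceramide (10 µM), or left unstimulated. Individual ceramide species (C16 and C24:1) were quantified in the cell lipid extracts.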

Test [2] relates to MONO-MAC-6. Kind of test: Upregulation of CXCL3 mRNA expression level in human MONO-MAC-6 cells at 5 uM incubated for 30 mins measured after 2 hrs by oligonucleotide array hybridization assay relative to control. The format is functional.
Test [3] deals with MONO-MAC-6. Kind of test: Downregulation of CCL4 mRNA expression level in human MONO-MAC-6 cells at 5 uM incubated for 30 mins measured after 2 hrs by oligonucleotide array hybridization assay relative to control. The format is functional. The gist of the method:
(§1)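 Total RNA was isolated, transcribed and labeled with DY-647 dye, then co-hybridized with DY-548-labeled cDNA from untreated cells on an inflammation oligonucleotide chip (780 gene probes). Differential expression >1.5 was taken as significant.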

The test system of test [4] is MONO-MAC-6. The test is described as follows: Upregulation of CCL4 mRNA expression level in LPS-stimulated human MONO-MAC-6 cells at 5 uM preincubated for 30 mins followed by LPS stimulation measured after 6 hrs by oligonucleotide array hybridization assay (reference value: 6.37). The format is functional.
Test [5] deals with MONO-MAC-6. The test is described as follows: Downregulation of CCL20 mRNA expression level in human MONO-MAC-6 cells at 5 uM incubated for 30 mins measured after 2 hrs by oligonucleotide array hybridization assay relative to control. The format is functional. The essentials:
as §1

Test [6] concerns MONO-MAC-6. The test is described as follows: Upregulation of PTX3 mRNA expression level in LPS-stimulated human MONO-MAC-6 cells at 5 uM preincubated for 30 mins followed by LPS stimulation measured after 4 hrs by oligonucleotide array hybridization assay (reference value: 4.65). The format is functional.
Test [7] has as its system MONO-MAC-6. The test is described as follows: Downregulation of PTX3 mRNA expression level in human MONO-MAC-6 cells at 5 uM incubated for 30 mins measured after 6 hrs by oligonucleotide array hybridization assay relative to control. The format is functional. The gist of the method: as §1
For test [8], the system named is MONO-MAC-6. Kind of test: Downregulation of PTGS2 mRNA expression level in LPS-stimulated human MONO-MAC-6 cells at 5 uM preincubated for 30 mins followed by LPS stimulation measured after 6 hrs by oligonucleotide array hybridization assay (reference value: 3.58). The format is functional. The gist of the method: as §1
The test system of test [9] is MONO-MAC-6. Kind of test: Downregulation of IL-6 mRNA expression level in LPS-stimulated human MONO-MAC-6 cells at 5 uM preincubated for 30 mins followed by LPS stimulation measured after 6 hrs by qRT-PCR method (reference value: 5.09). The format is functional. (In qPCR the cycle at which signal appears reflects the starting amount.)
The test system of test [10] is MONO-MAC-6. Kind of test: Downregulation of TNFalpha mRNA expression level in human MONO-MAC-6 cells at 5 uM incubated for 30 mins measured after 1 hr by qRT-PCR method relative to control. The format is functional.

For the compound `COc1ccc(CCN(C)CCCn2c3ccccc3c3ccccc32)cc1`, in test [1], the Ratio stood at 2.65. Also, the “fold change (FC)” value in the test on MONO-MAC-6 [2] stood at 1.25; in the test on MONO-MAC-6 [3], 1.05; with MONO-MAC-6 [4], 1.16; in the test on MONO-MAC-6 [5], 1; in the test on MONO-MAC-6 [6], 1.91; in the test on MONO-MAC-6 [7], 3.91. Moreover, the “fold change (FC)” value is recorded as 1.06 in the test with MONO-MAC-6 [8], 1.1 in the test with MONO-MAC-6 [9] and 1.83 with MONO-MAC-6 [10].
